Results collected from several papers.
Each line is one published result; the experiments were not run side by side.
Cell line: MCF7
Effect on: cell growth or viability

FC(F)(F)c1cccc(Nc2ncnc3ccc(-c4ccsc4)cc23)c1  IC50 (MTT; 24 h): 4.39 µM
COc1cc2ncnc(Nc3ccc(F)c(Cl)c3)c2cc1NC(=O)N/N=C/CN(C)C  IC50 (MTT; 72 h): 5.38 µM
Oc1cccc(-c2ccc3ncnc(Nc4cccc(C(F)(F)F)c4)c3c2)c1  IC50 (MTT; 24 h): 18.1 µM
O=C(NC(=S)Nc1ccc([N+](=O)[O-])cc1)c1ccc2ccccc2c1  IC50 (48 h): 7.7 µM
CC(C)Cc1ccc(-c2nn(-c3ccc(S(C)(=O)=O)cc3)cc2/C=N/N=c2\[nH]c(-c3ccc([N+](=O)[O-])cc3)cs2)cc1  IC50 (MTT; 48 h): 2.85 µM
Cc1ccc2c(Cl)cc(Cl)c(O)c2n1  IC50 (MTT; 48 h): > 100 µM
COc1cc(OC)c(/C=C/S(=O)(=O)Nc2ccc(OC)c(N)c2)c(OC)c1  IC50 (trypan blue; 96 h): 0.004 µM
C#Cc1cccc(Nc2ncnc3cc(OCCOC)c(OCCOC)cc23)c1  IC50 (MTT): 3.16 µM
O=c1ccn(Cc2cn(-c3c4ccccc4nc4ccccc34)nn2)c(=O)[nH]1  IC50 (MTT): 10.9 µM
CCOc1ccc(-c2nc3ccccc3[nH]2)cc1  IC50 (MTT; 48 h): > 100 µM
O=C1Nc2c(C(F)(F)F)cccc2[C@@]1(c1ccc(O)cc1)c1ccc(OC(F)(F)F)cc1  IC50 (resazurin; 72 h): 0.014 µM
COc1cc2ncnc(Nc3ccc(F)c(Cl)c3)c2cc1NC(=O)N/N=C/CN1CCCC1  IC50 (MTT; 72 h): 7.53 µM
CNc1nc2ccccc2n2c(-c3cccc(OC)c3)cnc12  IC50 (neutral red; 96 h): 0.217 µM
Fc1cccc(Cl)c1-c1nc2ccccc2[nH]1  IC50 (MTT; 48 h): > 100 µM
CC1(C)[C@@H](O)CC[C@]2(C)[C@H]3C(=O)C=C4[C@@H]5C[C@@](C)(C(=O)O)CC[C@]5(C)CC[C@@]4(C)[C@]3(C)CC[C@@H]12  IC50 (MTT; 48 h): > 100 µM
c1ccc2[nH]c(-c3ccc4c(c3)OCO4)nc2c1  IC50 (MTT; 48 h): > 100 µM
O=Cc1ccc(CO)o1  IC50 (WST-1; 48 h): 46.2 µM
COc1cc(/C=C/C(=O)c2ccc(NC(=O)c3ccccc3CN3C(=O)c4ccccc4C3=O)cc2)cc(OC)c1OC  IC50 (MTT; 72 h): 1.88 µM
COc1cccc(-c2nc3ccccc3n2Cc2ccccc2)c1  IC50 (MTT): 24.8 µM
COc1cc(Nc2nccc(-c3cnn4nc(OC)ccc34)n2)cc(C(F)(F)F)c1  IC50 (ATP luminescence): 0.95 µM
COc1cc2ncnc(Nc3ccc(F)c(Cl)c3)c2cc1NC(=O)N/N=C/c1cccn1CCN1CCCC1  IC50 (MTT; 72 h): 2.45 µM
C=CCn1c(-c2ccc(Cl)cc2)nc2ccc(C)cc21  IC50 (MTT): 22.2 µM
Oc1ncnc2cc(Nc3nc(-c4ccc(Br)cc4)cs3)ccc12  IC50 (MTT): 4.92 µM
CSc1nc(NC(=S)NCCc2ccccc2)n(-c2ccc(C(=O)O)cc2)n1  IC50 (MTT): 15.6 µM
O=C(/N=c1\scc(-c2ccccc2)n1C1CCCCC1)c1ccc2ccccc2c1  IC50 (48 h): 17.3 µM
COc1cccc(C(c2c(N)nc(SCC(N)=O)[nH]c2=O)c2c(N)nc(SCC(N)=O)[nH]c2=O)c1  IC50 (MTT; 72 h): > 100 µM
Cc1ccc2nc(-c3ccc([N+](=O)[O-])cc3)n(Cc3ccccc3Cl)c2c1  IC50 (MTT): 20.2 µM
O=C(N/N=C/CN1CCOCC1)Nc1cc2c(Nc3ccc(F)c(Cl)c3)ncnc2cc1O[C@H]1CCOC1  IC50 (MTT; 72 h): 1.08 µM
COCO[C@H]1C[C@H]2OC(C)(C)OC[C@]23[C@@H]2[C@@H](CC[C@]3(O)C1)[C@@]1(OCOC)CC[C@H](CO)[C@@]1(C)C[C@H]2OCOC  IC50 (resazurin; 72 h): > 100 µM
CCN(CC)CCCn1cccc1/C=N/NC(=O)Nc1cc2c(Nc3ccc(F)c(Cl)c3)ncnc2cc1OC  IC50 (MTT; 72 h): 2.43 µM
Oc1c(I)cc(Cl)c2cccnc12  IC50 (MTT; 48 h): 50.2 µM
Cc1ccc2nc(-c3cc(Br)ccc3O)[nH]c2c1  IC50 (MTT; 48 h): 4.37 µM
Cc1ccc(S(=O)(=O)NN=Cc2cn(CCN3CCOCC3)c3ccccc23)cc1  IC50 (MTT; 48 h): 61.1 µM
CCOc1cc(OCC)cc(C(=O)O[C@@H]2CN3Cc4c(cc5c(c4OC)OCO5)[C@@]24C=C[C@H](OC)C[C@@H]34)c1  IC50 (WST-1): 6.3 µM
CC(C)NCC(O)COc1cc2ccccc2cc1OCC(O)CNC(C)C (stereo not drawn)  IC50 (MTT; 72 h): > 75 µM
O=C(NC(=S)NCc1ccc(CNC(=S)NC(=O)c2ccc3ccccc3c2)cc1)c1ccc2ccccc2c1  IC50 (48 h): 1.19 µM
CCCCc1ccc2[nH]c(NC(=O)OC)nc2c1  IC50 (CCK-8; 72 h): 0.0996 µM
O=C(O)c1ccc(-n2nc(Oc3ccccc3)nc2/N=C/c2cc([N+](=O)[O-])ccc2O)cc1  IC50 (MTT): 21.6 µM
FC(F)(F)c1cccc(Nc2ncnc3ccc(-c4ccc(Cl)cc4)cc23)c1  IC50 (MTT; 24 h): 12.3 µM
O=[N+]([O-])c1ccc(S(=O)(=O)NN=Cc2cn(CCN3CCOCC3)c3ccccc23)cc1  IC50 (MTT; 48 h): 82 µM
CC/C(=C(\c1ccc(O)cc1)c1ccc(OCCNC)cc1)c1ccccc1  IC50 (5 days): 0.675 µM
COc1ccc(-c2nc3ccccc3[nH]2)cc1OC  IC50 (MTT; 48 h): > 100 µM
Nc1nc(Oc2ccccc2)nn1-c1ccc(C(=O)O)cc1  IC50 (MTT): 18.7 µM
CC(C)Cc1ccc(-c2nn(-c3ccc(S(C)(=O)=O)cc3)cc2/C=N/N=c2\[nH]c(-c3ccc(Br)cc3)cs2)cc1  IC50 (MTT; 48 h): 8.26 µM
CN1CCN(C/C=N/NC(=O)Nc2cc3c(Nc4ccc(F)c(Cl)c4)ncnc3cc2O[C@H]2CCOC2)CC1  IC50 (MTT; 72 h): 2.04 µM
O=c1cc(CO)occ1[O-].[Cl-].[W+4].c1cc[cH-]c1.c1cc[cH-]c1  IC50 (MTT): 590 µM
COc1cc2ncnc(Nc3ccc(F)c(Cl)c3)c2cc1NC(=O)N/N=C/c1cccn1CCCN1CCCCC1  IC50 (MTT; 72 h): 2.81 µM
O=C(NC(=S)N1CCCCC1)c1ccc2ccccc2c1  IC50 (48 h): 7.32 µM
